The text below walks through data of ChEMBL document CHEMBL4725347, “Discovery of a Monoiodo Aza-BODIPY Near-Infrared Photosensitizer: in vitro and in vivo Evaluation for Photodynamic Therapy” (J Med Chem, 2020).

Each structure is given as a SMILES string. Calls of active or inactive are those of the source. No cut-off for these calls is given here. Where only a bound is given, the exact number is not on record here.

Data set [1] can be described thus: Photostability of the compound in N,N-dimethylformamide assessed as compound degradation irradiated with 90 mW/cm2 light. The format is physicochemical.
The nature of data set [2]: Absorption property of the compound in chloroform assessed as hypsochromic shift by measuring maximum absorption wavelength by UV-visible spectrophotometric method. The format is physicochemical. The gist of the method:
(§1)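 Electronic absorption spectra recorded by UV-visible spectrophotometry at room temperature. Solvents were chloroform, isopropanol, acetonitrile, DMF, and PBS buffer containing 1% Cremophor EL/1,2-propanediol (10:3, v:v). Chloroform data were referenced to the non-halogenated parent dye.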

Data set [3] is described as follows: Absorption property of the compound in chloroform assessed as absorption coefficient by UV-visible spectrophotometric method. The format is physicochemical. An outline of the steps:
as §1

Data set [4] in a line: Emission property of the compound in chloroform assessed as maximum emission wavelength by fluorescence spectrophotometric method. The format is physicochemical. The gist of the method:
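Fluorescence spectrum recorded in chloroform by fluorescence spectrophotometer at room temperature.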

A short description of data set [5]: Absorption property of the compound in isopropanol assessed as absorption coefficient by UV-visible spectrophotometric method. The format is physicochemical. The gist of the method: as §1
Data set [6] can be described thus: Absorption property of the compound in acetonitrile assessed as absorption coefficient by UV-visible spectrophotometric method. Type of data set: physicochemical. An outline of the steps:
as §1

Data set [7] is described as follows: Induction of singlet oxygen generation in isopropanol assessed as relative rate of DPBF degradation to MB at 1 uM irradiated with 90 mW/cm2 halogen light. Type of data set: functional. An outline of the steps: (§2)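 Singlet oxygen generation measured with 1,3-diphenylisobenzofuran (DPBF) as scavenger. The decrease in DPBF absorbance at 411 nm was monitored over time during light irradiation, and the photodegradation rate was calculated.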

The nature of data set [8]: Induction of singlet oxygen generation in N,N-dimethylformamide assessed as relative rate of DPBF degradation to MB at 1 uM irradiated with 90 mW/cm2 halogen light. Type of data set: functional. The gist of the method: as §2
A short description of data set [9]: Dark toxicity in human SW480 cells assessed as reduction in cell viability after 3 hrs by MTT assay. The format is cell-based. A general note: Tetrazolium assays rely on reduction of a dye to a coloured formazan, in cell work by metabolically active cells.
Data set [10] concerns SW480. Kind of data set: Phototoxicity against human SW480 cells assessed as reduction in cell viability preincubated for 3 hrs followed by 54 J/cm2 light irradiation and measured after 24 hrs by MTT assay. The format is functional, cell-based. Conditions: SW480, light or radiation study. An outline of the steps:
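PS formulated in PBS containing Cremophor EL/1,2-propanediol (10:3, v:v) after THF removal, filtered, with concentration confirmed by UV-Vis. Cells were grown in DMEM with 10% FBS and seeded at 3×10^3 per well overnight. They were incubated with PS for 3 h, irradiated at λ > 590 nm, kept 24 h at 37 °C, then given MTT (0.5 mg/mL, 4 h) with DMSO solubilization and A490 read-out.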

A short description of data set [11]: Photostability of the compound in PBS containing 1% Cremophor EL/1,2-propanediol (10:3, v:v) system assessed as compound degradation irradiated with 90 mW/cm2 light. The format is physicochemical. Conditions: buffer.
Data set [12] is described as follows: Stability of the compound in PBS containing 1% Cremophor EL/1,2-propanediol (10:3, v:v) system assessed as compound degradation under dark condition. Conditions: buffer. The format is physicochemical.
Data set [13] in a line: Drug uptake in mitochondria of human HeLa cells at 5 uM incubated for 2 hrs under dark condition by mito-tracker green FM dye based laser confocal microscopic analysis. The format is ADME. An outline of the steps:
(§3)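 HeLa cells adhered overnight on glass-bottom dishes and were loaded with 5 μM compound in the dark for 2 h. After PBS washes, cells were stained with Mito-Tracker Green FM 250 nM for 30 min, Lyso-Tracker Green 160 nM for 30 min, or ER-Tracker Green 2 μM for 45 min. Confocal imaging: trackers excited at 488 nm, collected 500–560 nm; compound excited at 633 nm, collected 650–740 nm.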

A short description of data set [14]: Drug uptake in lysosomes of human HeLa cells at 5 uM incubated for 2 hrs under dark condition by Lyso tracker green dye based laser confocal microscopic analysis. Type of data set: ADME, subcellular, Lysosome. The gist of the method: as §3
In data set [15] the test system is HeLa. Nature of the data set: Induction of apoptosis in human HeLa cells assessed as viable cells at 40 nM preincubated for 3 hrs followed by 54 J/cm2 light irradiation and measured after 24 hrs by Annexin-V-FITC/propidium iodide staining based flow cytometry (reference value: 90.74%). Conditions: light or radiation study, read-out: Activity. Type of data set: functional. The gist of the method: (§4)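 HeLa cells in six-well plates were exposed to compound for 3 h, irradiated (λ > 590 nm), and incubated 24 h at 37 °C. Cells were then harvested, washed with PBS, and stained with annexin V-FITC/PI for 20 min at room temperature before immediate flow cytometry. Untreated, unirradiated cells served as control.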
(In flow cytometry, cells or beads pass a laser one at a time.)

Data set [16] concerns HeLa. Kind of data set: Induction of apoptosis in human HeLa cells assessed as viable cells at 200 nM preincubated for 3 hrs followed by 54 J/cm2 light irradiation and measured after 24 hrs by Annexin-V-FITC/propidium iodide staining based flow cytometry (reference value: 90.74%). The format is functional. Conditions: light or radiation study, read-out: Activity. An outline of the steps: as §4

In data set [17] the test system is HeLa. Nature of the data set: Induction of apoptosis in human HeLa cells assessed as early apoptotic cells at 200 nM preincubated for 3 hrs followed by 54 J/cm2 light irradiation and measured after 24 hrs by Annexin-V-FITC/propidium iodide staining based flow cytometry (reference value: 0.54%). Type of data set: functional. The gist of the method:
as §4

In data set [18] the test system is HeLa. Nature of the data set: Induction of apoptosis in human HeLa cells assessed as necrotic cells at 200 nM preincubated for 3 hrs followed by 54 J/cm2 light irradiation and measured after 24 hrs by Annexin-V-FITC/propidium iodide staining based flow cytometry (reference value: 2.8%). The format is functional. An outline of the steps: as §4
The test system of data set [19] is HeLa. Kind of data set: Induction of reactive oxygen species generation in human HeLa cells at 0.004 to 2.5 uM incubated for 3 hrs under dark condition by confocal scanning microscopic analysis. Type of data set: cell-based. The following applies: dose 0.004-2.5 µM. The gist of the method: (§5)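 HeLa cells were exposed to 0.004, 0.02, 0.10, 0.5 or 2.5 μM for 3 h, washed, and loaded with H2DCFDA 10 μM in PBS for 20 min at 37 °C. After washing, cells in PBS were irradiated with 54 J/cm² (λ > 590 nm) or kept dark. Fluorescence was read by confocal microscopy and by plate reader (ex 485/em 538 nm).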

Data set [20] has as its system HeLa. Nature of the data set: Induction of reactive oxygen species generation in human HeLa cells at 2.5 uM incubated for 3 hrs prior to H2DCFDA addition for 20 mins followed by 54 J/cm2 light irradiation by microplate reader analysis relative to dark treated cells. Type of data set: functional. The gist of the method:
as §5

A short description of data set [21]: Drug uptake in Balb/c nu/nu mouse xenografted with human HeLa cells at 2 mg/kg, iv measured over 10 hrs by fluorescence imaging analysis. The format is ADME, organism-based. The following applies: in vivo. The gist of the method:
(§6)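 Female Balb/c nu/nu mice bore subcutaneous HeLa tumors (5×10^6 cells, right back) and received 2 mg/kg via tail vein. Living mice were imaged under isoflurane at time points (ex 680/em 720 nm, 1 s exposure). At set times mice were euthanized and heart, liver, spleen, lungs, kidneys and tumor imaged ex vivo; ROI quantified, mean ± SD, n = 3.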
On the technique in general: Xenograft models place foreign cells or tissue in a host animal.

Data set [22] is described as follows: Drug uptake in human HeLa cells xenografted Balb/c nu/nu mouse heart at 2 mg/kg, iv measured after 3 hrs by fluorescence imaging analysis. Type of data set: ADME, organism-based. Conditions: in vivo. The gist of the method:
as §6

Data set [23] relates to HeLa. Kind of data set: Antitumor activity against human HeLa cells xenografted in Balb/c nu/nu mouse assessed as tumor growth inhibition at 2 mg/kg, iv pretreated for 15 mins followed by 54 J/cm2 light irradiation for 10 mins and measured after 24 days. The format is functional, organism-based. The gist of the method: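 Female Balb/c nu/nu mice with subcutaneous HeLa tumors (5×10^6 cells) reaching 80–100 mm³ on day 7 were randomized, n = 5 per group. Mice received 2 mg/kg by tail vein, or saline for controls. After 15 min the tumor was irradiated once with 54 J/cm² (75 W halogen lamp, >590 nm filter, 90 mW/cm², 10 min), unanaesthetized. Calipers every other day; V = 0.5×L×W²; body weight tracked.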

On to `COc1ccc(C2=[N+]3C(=Nc4c(-c5ccccc5)cc(-c5ccc(OC)cc5)n4[B-]3(F)F)C(c3ccccc3)=C2I)cc1`, for which the Stabilty result in data set [1] is “Unstable”; in data set [11], “Stable”; in data set [12], “Unstable”. In addition, the Activity in data set [2] came out at 678 nm; in [3], 97000 M⁻¹ cm⁻¹; in data set [4] it was 721 nm; in data set [5], 59300 M⁻¹ cm⁻¹; in data set [6], 59300 M⁻¹ cm⁻¹; in data set [17], 81.04%. The Activity was 2.22% in data set [18] and “Non-Toxic” in data set [19]. Moreover, the values for the fold change (FC) in data set [7], in data set [8] and in [20] were 7.3, 1.3 and 77, respectively. The IC50 at 3 h in data set [9] is greater than 50000 nM. The IC50 in data set [10] was 86 nM. Moreover, the Drug uptake result in [13] is listed as “Active”; in [14] it was “Active”; in data set [21] it was “Not Active”; in data set [22], “Active”. Further, in [15], the viability at 0.04 µM was 77.3%. The viability at 0.2 µM in data set [16] stood at 8.15%. Moreover, in data set [23], the TGI entry is “Active”.

As usually defined, the IC50 is the concentration at which inhibition is half-maximal.
